According to ChEMBL document CHEMBL1909507, “Substituted phenyl 4-(2-oxoimidazolidin-1-yl)benzenesulfonamides as antimitotics. Antiproliferative, antiangiogenic and antitumoral activity, and quantitative structure-activity relationships” (Eur J Med Chem, 2011):
Values belong to the compound of their own block, whether it stands above or below them. The source made the active and inactive calls. The calls are words filed in the database; no cut-off is given here.

Assays:
[1] = system: HT-29; test: Antiproliferative activity against human HT-29 cells after 48 hrs by SRB assay; assay type: functional, cell-based; settings: HT-29, 48 h
In short: (§1)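 Adherent cells were seeded per line (e.g. HT-29 5000, M21 3500, MCF7 7500, CHO and CHO-VV 3-2 and CHO-TAX 5-6 1000 cells/well) and grown 24 h at 37 °C, 5% CO₂. DMSO-solubilized drug was diluted in medium and added at 1000–0.98 nM for 48 h. Cells were fixed with cold 10% TCA and stained with 0.1% sulforhodamine B, with absorbance read at 530–565 nm.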

[2] = system: M21; test: Antiproliferative activity against human M21 cells after 48 hrs by SRB assay; assay type: functional, cell-based; settings: M21, 48 h; in short: as §1
[3] = system: MCF7; test: Antiproliferative activity against human MCF7 cells after 48 hrs by SRB assay; assay type: functional, cell-based; settings: MCF7, 48 h; in short: as §1
[4] = system: CHO-TAX 5-6; test: Ratio of IC50 for paclitaxel-resistant CHO-TAX 5-6 cells to IC50 for CHO cells; assay type: functional, Cricetulus griseus
In short: (§2)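 Each ratio is the IC50 in the resistant line divided by the IC50 in its parental line (CHO for CHO-TAX 5-6 and CHO-VV 3-2; CEM for CEM-VLB).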

[5] = system: CHO-VV 3-2; test: Antiproliferative activity against colchicine and vinblastine-resistant CHO-VV 3-2 cells after 48 hrs by SRB assay; assay type: functional, cell-based; settings: Cricetulus griseus, CHO-VV 3-2, 48 h; in short: as §1
[6] = system: CHO-VV 3-2; test: Ratio of IC50 for colchicine and vinblastine-resistant CHO-VV 3-2 cells to IC50 for CHO cells; assay type: functional, Cricetulus griseus; in short: as §2
[7] = Antiproliferative activity against human multidrug-resistant CEM/VLB cells after 48 hrs by SRB assay; assay type: functional
[8] = system: CCRF-CEM; test: Ratio of IC50 for human multidrug-resistant CEM/VLB cells to IC50 for human CEM cells; assay type: functional; in short: as §2
[9] = system: M21; test: Cell cycle arrest in human M21 cells assessed as accumulation at G0/G1 phase at 5 times IC50 after 24 hrs using propidium iodide staining by flow cytometric analysis (reference value: 61%); assay type: functional
In short: (§3)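 Cells were trypsinized, fixed in ice-cold ethanol, treated with RNase, and stained with propidium iodide (1 mg/mL stock) for 1 h on ice. Cell-cycle distribution was measured by flow cytometry.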

[10] = system: M21; test: Cell cycle arrest in human M21 cells assessed as accumulation at S phase at 5 times IC50 after 24 hrs using propidium iodide staining by flow cytometric analysis (reference value: 30%); assay type: functional; in short: as §3
[11] = system: M21; test: Cell cycle arrest in human M21 cells assessed as accumulation at G2/M phase at 5 times IC50 after 24 hrs using propidium iodide staining by flow cytometric analysis (reference value: 9%); assay type: functional; in short: as §3
[12] = system: MDA-MB-231; test: Displacement of N,N'-ethylenebis(iodoacetamide) from beta-tubulin colchicine-binding site in human MDA-MB-231 cells at 1000 times IC50 preincubated for 2 hrs before N,N'-ethylenebis(iodoacetamide) addition measured after 1.5 hrs by chemiluminescence assay; assay type: cell-based
In short: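 EBI (100, final) was added for 1.5 h at 37 °C with drug present; control was 0.5% DMSO. Sonicated lysates (20 µg protein) were run on 10% SDS-PAGE and blotted with anti-β-tubulin TUB 2.1. The β-tubulin–EBI adduct was scored by ECL.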

[13] = system: M21; test: Disruption of cytoskeleton microtubule structure of human M21 cells at 5 times IC50 after 16 hrs by indirect immunofluorescence assay; assay type: functional, cell-based
In short: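 Cells were fixed in 3.7% formaldehyde, permeabilized with saponin, and stained with anti-β-tubulin TUB 2.1, Alexa-488 anti-mouse secondary and DAPI. Fluorescence microscopy was used for imaging.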

[14] = Toxicity against fertilized chicken embryo assessed as mortality at 3 ug, iv by CAM assay; assay type: organism-based, Gallus gallus; settings: in vivo, read-out: Activity
In short: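 HT-1080 fibrosarcoma cells (3.5 × 10⁵ cells/egg) grafted onto the chorioallantoic membrane of fertilized chicken eggs (10 days preincubation). On day 11, drug in DMSO diluted into excipient (ethanol:cremophor:PBS 6.25:6.25:87.5) given iv at 3 µg per egg. Chick mortality recorded over 7-day tumor growth period. Untreated eggs as negative controls and for normalization. Cumulative results from two independent experiments, 10–12 eggs each.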

[15] = system: HT-1080; test: Antitumor activity against human HT1080 cells xenografted in chicken chorioallantoic membrane assessed as inhibition of tumor growth at 3 ug, iv measured on day 17 by CAM assay; assay type: functional
In short: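 Fertilized chicken eggs were incubated 10 days, then 3.5 × 10⁵ HT-1080 cells/egg were applied to the exposed chorioallantoic membrane. On day 11, drug was given iv in DMSO diluted in excipient (ethanol:cremophor:PBS 6.25:6.25:87.5). Read-out was tumor wet weight as % of untreated eggs, plus chick mortality. Data were pooled from two independent experiments of 10–12 eggs each.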

[16] = system: K562; test: Antiproliferative activity against human K562 after 48 hrs by SRB assay; assay type: functional, cell-based; settings: K562, 48 h
[17] = system: L1210; test: Antiproliferative activity against mouse L1210 after 48 hrs by SRB assay; assay type: functional, cell-based; settings: L1210, 48 h
[18] = system: DU-145; test: Antiproliferative activity against human DU145 after 48 hrs by SRB assay; assay type: functional, cell-based; settings: DU-145, 48 h
[19] = system: HT-1080; test: Antiproliferative activity against human HT1080 after 48 hrs by SRB assay; assay type: functional, cell-based; settings: HT-1080, 48 h; in short: as §1
[20] = system: MDA-MB-231; test: Antiproliferative activity against human MDA-MB-231 after 48 hrs by SRB assay; assay type: functional, cell-based; settings: MDA-MB-231, 48 h
[21] = system: SK-OV-3; test: Antiproliferative activity against human SKOV3 after 48 hrs by SRB assay; assay type: functional, cell-based; settings: SK-OV-3, 48 h; in short: as §1
[22] = system: CCRF-CEM; test: Antiproliferative activity against human CEM after 48 hrs by SRB assay; assay type: functional, cell-based
[23] = system: CHO-TAX 5-6; test: Antiproliferative activity against paclitaxel-resistant CHO-TAX 5-6 cells after 48 hrs by SRB assay; assay type: functional, cell-based; settings: Cricetulus griseus, CHO-TAX 5-6, 48 h; in short: as §1
[24] = Antiproliferative activity against mouse B16F0 after 48 hrs by SRB assay
[25] = Antiproliferative activity against mouse P388D1 after 48 hrs by SRB assay; settings: P388D1, 48 h
[26] = system: CHO; test: Antiproliferative activity against Chinese hamster CHO after 48 hrs by SRB assay; settings: Cricetulus griseus

SMILES: O=C1NCCN1c1ccc(S(=O)(=O)Nc2ccc(Cl)cc2)cc1
IC50 [1]: 220 nM
IC50 [2]: 90 nM
IC50 [3]: 170 nM

SMILES: COc1cc(NS(=O)(=O)c2ccc(N3CCNC3=O)cc2)cc(OC)c1
Ratio IC50 [4]: 0.67
IC50 [5]: 690 nM
Ratio IC50 [6]: 2.1
IC50 [7]: 1010 nM
Ratio IC50 [8]: 5.9
Activity [9]: 13%
Activity [10]: 28%
Activity [11]: 59%
Activity [12]: Active
Activity [13]: Active
mortality [14]: 13%
growth inhibition (GI) [15]: 31%
IC50 [1]: 78 nM
IC50 [2]: 60 nM
IC50 [3]: 170 nM
IC50 [16]: 110 nM
IC50 [17]: 110 nM
IC50 [18]: 700 nM
IC50 [19]: 150 nM
IC50 [20]: 340 nM
IC50 [21]: 170 nM
IC50 [22]: 170 nM
IC50 [23]: 220 nM
IC50 [24]: 280 nM
IC50 [25]: 200 nM
IC50 [26]: 330 nM

SMILES: CCCCc1ccc(NS(=O)(=O)c2ccc(N3CCNC3=O)cc2)cc1
IC50 [1]: 610 nM
IC50 [2]: 450 nM
IC50 [3]: 770 nM

SMILES: COc1cc2c(c(OC)c1OC)-c1ccc(OC)c(=O)cc1[C@@H](NC(C)=O)CC2 [COLCHICINE]
IC50 [7]: 360 nM
IC50 [24]: 13 nM
IC50 [25]: 28 nM

SMILES: O=C1NCCN1c1ccc(S(=O)(=O)Nc2ccc(I)cc2)cc1
IC50 [1]: 650 nM
IC50 [2]: 260 nM
IC50 [3]: 600 nM

SMILES: O=C1NCCN1c1ccc(S(=O)(=O)Nc2ccc(F)c(F)c2)cc1
IC50 [1]: 350 nM
IC50 [2]: 220 nM
IC50 [3]: 620 nM

SMILES: O=C(CI)NCCNC(=O)CI
Activity [12]: inactive

SMILES: O=C1NCCN1c1ccc(S(=O)(=O)Nc2ccc3c(c2)OCO3)cc1
IC50 [1]: 280 nM
IC50 [2]: 190 nM
IC50 [3]: 460 nM

SMILES: O=C1NCCN1c1ccc(S(=O)(=O)Nc2ccc(Br)cc2)cc1
IC50 [1]: 300 nM
IC50 [2]: 130 nM
IC50 [3]: 240 nM

SMILES: Cc1ccc(NS(=O)(=O)c2ccc(N3CCNC3=O)cc2)cc1
IC50 [1]: 480 nM
IC50 [2]: 260 nM
IC50 [3]: 610 nM

Now from value to compound, other results behind:

IC50 [1]: 190 nM
IC50 [3]: 240 nM
SMILES: O=C1NCCN1c1ccc(S(=O)(=O)Nc2ccc3c(c2)CCC3)cc1
IC50 [2]: 130 nM

IC50 [1]: > 1000 nM
IC50 [3]: > 1000 nM
SMILES: CCCCCCCc1ccc(NS(=O)(=O)c2ccc(N3CCNC3=O)cc2)cc1
IC50 [2]: > 1000 nM

IC50 [1]: > 1000 nM
IC50 [3]: > 1000 nM
SMILES: CCCCCCOc1ccc(NS(=O)(=O)c2ccc(N3CCNC3=O)cc2)cc1
IC50 [2]: > 1000 nM

IC50 [1]: 200 nM
IC50 [3]: 220 nM
SMILES: O=C1NCCN1c1ccc(S(=O)(=O)Nc2cccc(Oc3ccccc3)c2)cc1
IC50 [2]: 83 nM

IC50 [1]: 200 nM
IC50 [3]: 280 nM
SMILES: Cc1ccccc1NS(=O)(=O)c1ccc(N2CCNC2=O)cc1
IC50 [2]: 150 nM

IC50 [24]: 0.099 nM
IC50 [25]: 1.8 nM
SMILES: CC[C@]1(O)C[C@@H]2CN(CCc3c([nH]c4ccccc34)[C@@](C(=O)OC)(c3cc4c(cc3OC)N(C)[C@H]3[C@@](O)(C(=O)OC)[C@H](OC(C)=O)[C@]5(CC)C=CCN6CC[C@]43[C@@H]65)C2)C1 [VINBLASTINE]
Ratio IC50 [4]: 0.41
Ratio IC50 [6]: 3.9
IC50 [7]: 600 nM
Ratio IC50 [8]: 1579

IC50 [1]: > 1000 nM
IC50 [3]: > 1000 nM
SMILES: CC(C)(C)c1cc(NS(=O)(=O)c2ccc(N3CCNC3=O)cc2)cc(C(C)(C)C)c1
IC50 [2]: > 1000 nM

IC50 [24]: 28 nM
IC50 [25]: 35 nM
SMILES: CC(=O)O[C@H]1C(=O)[C@@]2(C)[C@H]([C@H](OC(=O)c3ccccc3)[C@]3(O)C[C@H](OC(=O)[C@H](O)[C@@H](NC(=O)c4ccccc4)c4ccccc4)C(C)=C1C3(C)C)[C@]1(OC(C)=O)CO[C@@H]1C[C@@H]2O [PACLITAXEL]
